ChEMBL document CHEMBL2021912, “Synthesis, cytotoxicity and apoptosis of cyclotriphosphazene compounds as anti-cancer agents” (Eur J Med Chem, 2012)
Activity calls are given as the source filed them. The calls are words filed in the database; no cut-off is given here.

What was measured:
Pseudomonas aeruginosa = assay: Antibacterial activity against Pseudomonas aeruginosa ATCC 27853 after 18 to 24 hrs by broth microdilution method; format: functional; settings: read-out: ID50 (the source's name)
Candida albicans = assay: Antifungal activity against Candida albicans ATCC 10231 after 48 hrs by broth microdilution method; format: functional; settings: ATCC 10231, 48 h, read-out: ID50 (the source's name)
HT-29 [1] = assay: Cytotoxicity against human HT-29 cells after 24 hrs at 37 degC by MTT assay; format: functional; settings: for IC50: HT-29, 24 h, read-out: ID50 (the source's name)
In short: (§1)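 Vero and HT-29 grown in DMEM/10% FBS, Hep2 in EMEM/10% FBS; seeded at 2 × 10^4 (Vero, Hep2) or 3 × 10^4 (HT-29) cells/mL; exposed 24 h to 0.2–50 µg/mL compound, final DMSO 1%; MTT 1 mg/mL 2 h at 37 °C, formazan in DMSO, OD 540 nm; % of DMSO control; ID50 by probit; triplicate wells, three repeats.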

HEp-2 [2] = assay: Cytotoxicity against human Hep2 cells after 24 hrs at 37 degC by MTT assay; format: functional; settings: for IC50: HEp-2, 24 h, read-out: ID50 (the source's name); in short: as §1
Escherichia coli = assay: Antibacterial activity against Escherichia coli ATCC 35218 after 18 to 24 hrs by broth microdilution method; format: functional; settings: read-out: ID50 (the source's name)
Staphylococcus aureus = assay: Antibacterial activity against Staphylococcus aureus ATCC 25923 after 18 to 24 hrs by broth microdilution method; format: functional; settings: read-out: ID50 (the source's name)
Vero = assay: (§2) Cytotoxicity against african green monkey Vero cells after 24 hrs at 37 degC by MTT assay; format: cell-based; settings: chlorocebus sabaeus, vero, 24 h; in short: as §1
[3] = as §2; format: cell-based; settings: chlorocebus sabaeus, Vero cells; read-out: ID50; in short: as §1
HT-29 [4] = assay: Induction of apoptosis in human HT-29 cells assessed as necrotic cells level after 24 hrs by annexin V-FITC and propidium iodide staining based flow cytometry; format: functional
In short: (§3)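 HT-29 seeded at 2-3 × 10^6 per flask in 10% FBS-DMEM, treated 24 h at several concentrations; etoposide (12.5–50 µg/mL) positive control; cells in HEPES pH 7.4/NaCl/CaCl2 buffer stained with annexin V-FITC 100 ng/mL and PI 0.1 µg/mL, 15 min room temperature, dark; flow cytometry quadrants; three experiments in duplicate.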

HT-29 [5] = assay: Induction of apoptosis in human HT-29 cells assessed as early apoptotic cells level after 24 hrs by annexin V-FITC and propidium iodide staining based flow cytometry; format: functional; in short: as §3
HT-29 [6] = assay: Induction of apoptosis in human HT-29 cells assessed as viable cell level after 24 hrs by annexin V-FITC and propidium iodide staining based flow cytometry; format: functional; in short: as §3
HT-29 [7] = assay: Induction of apoptosis in human HT-29 cells assessed as late apoptotic cells level after 24 hrs by annexin V-FITC and propidium iodide staining based flow cytometry; format: functional; in short: as §3
HEp-2 [8] = assay: Induction of apoptosis in human Hep2 cells assessed as early apoptotic cells level after 24 hrs by annexin V-FITC and propidium iodide staining based flow cytometry; format: functional
In short: (§4)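 Hep2 seeded at 2-3 × 10^6 per flask, treated 24 h at several concentrations; cisplatin 200 µM positive control; cells in HEPES pH 7.4/NaCl/CaCl2 buffer stained with annexin V-FITC 100 ng/mL and PI 0.1 µg/mL, 15 min room temperature, dark; flow cytometry quadrants; three experiments in duplicate.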

HEp-2 [9] = assay: Induction of apoptosis in human Hep2 cells assessed as viable cell level after 24 hrs by annexin V-FITC and propidium iodide staining based flow cytometry; format: functional; in short: as §4
HEp-2 [10] = assay: Induction of apoptosis in human Hep2 cells assessed as late apoptotic cells level after 24 hrs by annexin V-FITC and propidium iodide staining based flow cytometry; format: functional; in short: as §4
HEp-2 [11] = assay: Induction of apoptosis in human Hep2 cells assessed as necrotic cells level after 24 hrs by annexin V-FITC and propidium iodide staining based flow cytometry; format: functional; in short: as §4

## ClP1(Cl)=NP2(=NP(Nc3ccccc3)(Nc3ccccc3)=N1)NCCCN2CCCCN1CCCNP12=NP(Nc1ccccc1)(Nc1ccccc1)=NP(Cl)(Cl)=N2 (stereo unspecified)
Pseudomonas aeruginosa
  IC50: > 250 µg/mL
Candida albicans
  IC50: > 250 µg/mL
HT-29 [1]
  ID50: inactive
HEp-2 [2]
  ID50: inactive
Escherichia coli
  IC50: > 250 µg/mL
Staphylococcus aureus
  IC50: > 250 µg/mL
Vero
  ID50: Non-toxic

## FC1(F)COP2(Cl)=NP(Cl)(=NP3(=N2)NCCCN3CCCCN2CCCNP23=NP2(Cl)=NP(Cl)(=N3)OCC(F)(F)C(F)(F)CO2)OCC1(F)F (stereo unspecified)
Pseudomonas aeruginosa
  IC50: > 250 µg/mL
Candida albicans
  IC50: > 250 µg/mL
HT-29 [1]
  ID50: inactive
HEp-2 [2]
  IC50: 2.63 µM
Escherichia coli
  IC50: > 250 µg/mL
Staphylococcus aureus
  IC50: > 250 µg/mL
[3]
  CC50 at 24 h: 1.61 µM

## CC1(C)COP2(=NP(Cl)(Cl)=NP3(=N2)NCCCN3CCCCN2CCCNP23=NP2(=NP(Cl)(Cl)=N3)OCC(C)(C)CO2)OC1 (stereo unspecified)
Pseudomonas aeruginosa
  IC50: > 250 µg/mL
Candida albicans
  IC50: > 250 µg/mL
HT-29 [4]
  Activity: 1.41%
HT-29 [5]
  Activity: 63.78%
HT-29 [6]
  Activity: 32.84%
HT-29 [1]
  IC50: 2.75 µM
HEp-2 [2]
  ID50: inactive
Escherichia coli
  IC50: > 250 µg/mL
Staphylococcus aureus
  IC50: > 250 µg/mL
HT-29 [7]
  Activity: 1.97%
[3]
  CC50 at 24 h: 2.65 µM

## FC1(F)COP2(=NP(Cl)(Cl)=NP3(=N2)NCCCN3CCCCN2CCCNP23=NP(Cl)(Cl)=NP2(=N3)OCC(F)(F)C(F)(F)CO2)OCC1(F)F (stereo unspecified)
Pseudomonas aeruginosa
  IC50: > 250 µg/mL
Candida albicans
  IC50: > 250 µg/mL
HT-29 [4]
  Activity: 0.8%
HT-29 [5]
  Activity: 81.42%
HT-29 [6]
  Activity: 17.25%
HT-29 [1]
  IC50: 2.33 µM
HEp-2 [2]
  ID50: inactive
Escherichia coli
  IC50: > 250 µg/mL
Staphylococcus aureus
  IC50: > 250 µg/mL
HT-29 [7]
  Activity: 0.53%
[3]
  CC50 at 24 h: 1.31 µM

## c1ccc(NP2(Nc3ccccc3)=NP34=NP5(=N2)NCCCN5CCCCN3CCCN4)cc1 (stereo unspecified)
Pseudomonas aeruginosa
  IC50: > 250 µg/mL
Candida albicans
  IC50: > 250 µg/mL
HT-29 [4]
  Activity: 1.35%
HT-29 [5]
  Activity: 80.1%
HT-29 [6]
  Activity: 18.2%
HT-29 [1]
  IC50: 4.58 µM
HEp-2 [2]
  ID50: inactive
Escherichia coli
  IC50: > 250 µg/mL
Staphylococcus aureus
  IC50: > 250 µg/mL
HT-29 [7]
  Activity: 0.35%
[3]
  CC50 at 24 h: 6.55 µM

## CC1(C)COP2(=NP34=NP5(=N2)NCCCN5CCCCN3CCCN4)OC1 (stereo unspecified)
Pseudomonas aeruginosa
  IC50: > 250 µg/mL
Candida albicans
  IC50: > 250 µg/mL
HEp-2 [8]
  Activity: 77.29%
HEp-2 [9]
  Activity: 19.39%
HEp-2 [10]
  Activity: 3.32%
HT-29 [1]
  ID50: inactive
HEp-2 [2]
  IC50: 3.23 µM
Escherichia coli
  IC50: > 250 µg/mL
Staphylococcus aureus
  IC50: > 250 µg/mL
HEp-2 [11]
  Activity: 0%
[3]
  CC50 at 24 h: 5.88 µM

## ClP1(Cl)=NP2(=NP(Sc3ccccc3)(Sc3ccccc3)=N1)NCCCN2CCCCN1CCCNP12=NP(Sc1ccccc1)(Sc1ccccc1)=NP(Cl)(Cl)=N2 (stereo unspecified)
Pseudomonas aeruginosa
  IC50: > 250 µg/mL
Candida albicans
  IC50: > 250 µg/mL
HT-29 [1]
  IC50: 1.96 µM
HEp-2 [2]
  ID50: inactive
Escherichia coli
  IC50: > 250 µg/mL
Staphylococcus aureus
  IC50: > 250 µg/mL
[3]
  CC50 at 24 h: 3.35 µM

## FC1(F)COP2(=NP34=NP5(=N2)NCCCN5CCCCN3CCCN4)OCC1(F)F (stereo unspecified)
Pseudomonas aeruginosa
  IC50: > 250 µg/mL
Candida albicans
  IC50: > 250 µg/mL
HEp-2 [8]
  Activity: 60.78%
HEp-2 [9]
  Activity: 32.78%
HEp-2 [10]
  Activity: 5.34%
HT-29 [1]
  ID50: inactive
HEp-2 [2]
  IC50: 3.39 µM
Escherichia coli
  IC50: > 250 µg/mL
Staphylococcus aureus
  IC50: > 250 µg/mL
HEp-2 [11]
  Activity: 1.1%
[3]
  CC50 at 24 h: 5.41 µM
